Assay results published in ChEMBL document CHEMBL5724801, “EUbOPEN Chemogenomics Library - Multiplex” (2024).
Where “and” joins values, the source holds several entries; their conditions need not be identical. Equal values may be shown once.

Legend:
Assay type in all cases: toxicity, cell-based
HEK-293T = assay: Multiplex assay against HEK293T; conditions: human
Method in brief: (§1)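 Cells were classed with CellPathfinder machine-learning gating, first as Hoechst high-intensity objects or normal cells, then (normal cells) as healthy, pyknosed or fragmented nuclei, and finally (pyknosed cells) as mitotic or apoptotic. Staining of live cells at seeding used Hoechst33342, BioTracker Green Microtubule Cytoskeleton Dye, MitoTracker Red and Annexin V Alexa Fluor 680, with imaging on a CQ1 microscope at 37°C and 5% CO2 after compound addition. Tubulin, mitochondrial-mass and membrane-permeability phenotypes are per cents of healthy-nucleus cells.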

U2OS = assay: Multiplex assay against U2OS; conditions: human; method in brief: as §1
Fibroblast = assay: Multiplex assay against human fibroblast; method in brief: as §1
[1] = 12 h, 1 µM, compound concentration 1 uM
[2] = 12 h, 10 µM, compound concentration 10 uM
[3] = 24 h, 1 µM, compound concentration 1 uM
[4] = 24 h, 10 µM, compound concentration 10 uM
[5] = 48 h, 1 µM, compound concentration 1 uM
[6] = 48 h, 10 µM, compound concentration 10 uM

## Clc1ccccc1C(c1ccccc1)(c1ccccc1)n1cccn1
HEK-293T; [1]
  Population Apoptotic (%): 7.87% and 11.11%
  Population Fragmented Nuclei (%): 1.79% and 6.3%
  Population Hoechst High Intensity Objects (%): 0%
  Population Membrane Permeable-Phenotype (%): 0% and 5%
  Population Mitochondria Different-Phenotype (%): 33.99% and 35%
  Population Mitotic Cells (%): 92.13% and 88.89%
  Population Normal (%): 100%
  Population Pyknosed Nuclei (%): 37.8% and 77.95%
  Total Cell Count: 336 and 127
HEK-293T; [2]
  Population Apoptotic (%): 10.45% and 10.49%
  Population Fragmented Nuclei (%): 2.33% and 0.57%
  Population Hoechst High Intensity Objects (%): 0.33% and 0%
  Population Membrane Permeable-Phenotype (%): 0%
  Population Mitochondria Different-Phenotype (%): 33.96% and 33.33%
  Population Mitotic Cells (%): 89.55% and 89.51%
  Population Normal (%): 99.67% and 100%
  Population Pyknosed Nuclei (%): 44.67% and 82.18%
  Total Cell Count: 301 and 174
HEK-293T; [3]
  Population Apoptotic (%): 11.32% and 14.85%
  Population Fragmented Nuclei (%): 0.96% and 6.08%
  Population Hoechst High Intensity Objects (%): 0.19% and 0%
  Population Membrane Permeable-Phenotype (%): 0.49% and 2.63%
  Population Mitochondria Different-Phenotype (%): 14.43% and 13.16%
  Population Mitotic Cells (%): 88.68% and 85.15%
  Population Normal (%): 99.81% and 100%
  Population Tubulin-Different-Phenotype (%): 9.78% and 7.89%
HEK-293T; [4]
  Population Apoptotic (%): 19.64% and 15.94%
  Population Fragmented Nuclei (%): 2.8% and 0.54%
  Population Healthy Nuclei (%): 71.1% and 24.46%
  Population Hoechst High Intensity Objects (%): 0.23% and 0%
  Population Membrane Permeable-Phenotype (%): 1.31% and 0%
  Population Mitochondria Different-Phenotype (%): 27.87% and 13.33%
  Population Mitotic Cells (%): 80.36% and 84.06%
  Population Normal (%): 99.77% and 100%
  Population Pyknosed Nuclei (%): 26.11% and 75%
  Total Cell Count: 430 and 184
HEK-293T; [5]
  Population Apoptotic (%): 7.89% and 12.96%
  Population Fragmented Nuclei (%): 3.42% and 3.98%
  Population Healthy Nuclei (%): 87.9% and 72.12%
  Population Hoechst High Intensity Objects (%): 0% and 1.74%
  Population Membrane Permeable-Phenotype (%): 5.37% and 2.45%
  Population Mitochondria Different-Phenotype (%): 12.03% and 23.31%
  Population Mitotic Cells (%): 92.11% and 87.04%
  Population Normal (%): 100% and 98.26%
  Population Pyknosed Nuclei (%): 8.68% and 23.89%
HEK-293T; [6]
  Population Apoptotic (%): 9.93% and 27.4%
  Population Fragmented Nuclei (%): 4.13% and 2.25%
  Population Healthy Nuclei (%): 81.99% and 70.41%
  Population Hoechst High Intensity Objects (%): 0%
  Population Membrane Permeable-Phenotype (%): 8.52% and 2.66%
  Population Mitochondria Different-Phenotype (%): 24.73% and 43.09%
  Population Mitotic Cells (%): 90.07% and 72.6%
  Population Normal (%): 100%
  Population Pyknosed Nuclei (%): 13.88% and 27.34%
U2OS; [1]
  Population Apoptotic (%): 52.94% and 50%
  Population Fragmented Nuclei (%): 0.85% and 6.19%
  Population Healthy Nuclei (%): 94.3% and 76.11%
  Population Hoechst High Intensity Objects (%): 0%
  Population Membrane Permeable-Phenotype (%): 0.91% and 5.81%
  Population Mitochondria Different-Phenotype (%): 0.6% and 8.14%
  Population Mitotic Cells (%): 47.06% and 50%
  Population Normal (%): 100%
  Population Tubulin-Different-Phenotype (%): 1.51% and 2.33%
U2OS; [2]
  Population Apoptotic (%): 36% and 44%
  Population Fragmented Nuclei (%): 1.64% and 4.81%
  Population Healthy Nuclei (%): 84.7% and 71.15%
  Population Hoechst High Intensity Objects (%): 0%
  Population Membrane Permeable-Phenotype (%): 2.58% and 8.11%
  Population Mitotic Cells (%): 64% and 56%
  Population Normal (%): 100%
  Population Pyknosed Nuclei (%): 13.66% and 24.04%
  Population Tubulin-Different-Phenotype (%): 4.19% and 5.41%
U2OS; [3]
  Population Apoptotic (%): 37.5% and 52.38%
  Population Fragmented Nuclei (%): 0.42% and 4.86%
  Population Healthy Nuclei (%): 89.47% and 80.56%
  Population Hoechst High Intensity Objects (%): 0%
  Population Membrane Permeable-Phenotype (%): 0.71% and 2.59%
  Population Mitochondria Different-Phenotype (%): 0% and 6.9%
  Population Mitotic Cells (%): 62.5% and 47.62%
  Population Normal (%): 100%
  Population Pyknosed Nuclei (%): 10.11% and 14.58%
  Population Tubulin-Different-Phenotype (%): 0.71% and 0%
U2OS; [4]
  Population Apoptotic (%): 45.33% and 34.38%
  Population Fragmented Nuclei (%): 1.25% and 0.79%
  Population Healthy Nuclei (%): 83.12% and 73.81%
  Population Hoechst High Intensity Objects (%): 0%
  Population Membrane Permeable-Phenotype (%): 0.75% and 4.3%
  Population Mitotic Cells (%): 54.67% and 65.62%
  Population Normal (%): 100%
  Population Pyknosed Nuclei (%): 15.62% and 25.4%
  Population Tubulin-Different-Phenotype (%): 2.51% and 2.15%
U2OS; [5]
  Population Apoptotic (%): 43.33% and 70%
  Population Fragmented Nuclei (%): 3.58% and 1.82%
  Population Healthy Nuclei (%): 89.7% and 89.09%
  Population Hoechst High Intensity Objects (%): 0%
  Population Membrane Permeable-Phenotype (%): 0.75% and 3.57%
  Population Mitochondria Different-Phenotype (%): 0.12% and 4.08%
  Population Mitotic Cells (%): 56.67% and 30%
  Population Normal (%): 100%
  Population Pyknosed Nuclei (%): 6.72% and 9.09%
  Population Tubulin-Different-Phenotype (%): 1.25% and 2.04%
U2OS; [6]
  Population Apoptotic (%): 51.65% and 41.67%
  Population Fragmented Nuclei (%): 2.12% and 0.6%
  Population Healthy Nuclei (%): 85.85% and 77.71%
  Population Hoechst High Intensity Objects (%): 0%
  Population Membrane Permeable-Phenotype (%): 1.54% and 5.43%
  Population Mitochondria Different-Phenotype (%): 1.08% and 10.08%
  Population Mitotic Cells (%): 48.35% and 58.33%
  Population Normal (%): 100%
  Population Pyknosed Nuclei (%): 12.04% and 21.69%
  Population Tubulin-Different-Phenotype (%): 3.08% and 5.43%
Fibroblast; [1]
  Population Apoptotic (%): 14.29% and 24%
  Population Healthy Nuclei (%): 59.04% and 80.46%
  Population Hoechst High Intensity Objects (%): 0%
  Population Membrane Permeable-Phenotype (%): 4.08% and 0.71%
  Population Mitochondria Different-Phenotype (%): 5.1% and 12.14%
  Population Mitotic Cells (%): 85.71% and 76%
  Population Normal (%): 100%
  Population Pyknosed Nuclei (%): 25.3% and 14.37%
  Total Cell Count: 166 and 174
Fibroblast; [2]
  Population Apoptotic (%): 9.84% and 23.44%
  Population Fragmented Nuclei (%): 9.09% and 6.46%
  Population Healthy Nuclei (%): 63.18% and 69.2%
  Population Hoechst High Intensity Objects (%): 0%
  Population Membrane Permeable-Phenotype (%): 9.35% and 3.85%
  Population Mitochondria Different-Phenotype (%): 14.39% and 16.48%
  Population Mitotic Cells (%): 90.16% and 76.56%
  Population Normal (%): 100%
  Population Pyknosed Nuclei (%): 27.73% and 24.33%
  Population Tubulin-Different-Phenotype (%): 30.22% and 45.6%
  Total Cell Count: 220 and 263
Fibroblast; [3]
  Population Fragmented Nuclei (%): 12.05% and 9.29%
  Population Healthy Nuclei (%): 71.08% and 85.25%
  Population Hoechst High Intensity Objects (%): 0%
  Population Membrane Permeable-Phenotype (%): 4.24% and 2.56%
  Population Mitochondria Different-Phenotype (%): 3.39% and 8.97%
  Population Mitotic Cells (%): 96.43% and 60%
  Population Normal (%): 100%
  Population Tubulin-Different-Phenotype (%): 10.17% and 21.15%
  Total Cell Count: 166 and 183
Fibroblast; [4]
  Population Apoptotic (%): 13.04% and 31.25%
  Population Healthy Nuclei (%): 67.26% and 79.55%
  Population Hoechst High Intensity Objects (%): 0%
  Population Membrane Permeable-Phenotype (%): 9.87% and 0.95%
  Population Mitochondria Different-Phenotype (%): 7.24% and 10.95%
  Population Mitotic Cells (%): 86.96% and 68.75%
  Population Normal (%): 100%
  Population Pyknosed Nuclei (%): 20.35% and 18.18%
  Population Tubulin-Different-Phenotype (%): 45.39% and 44.29%
  Total Cell Count: 226 and 264
Fibroblast; [5]
  Population Apoptotic (%): 40% and 22.22%
  Population Fragmented Nuclei (%): 11.92% and 7.69%
  Population Healthy Nuclei (%): 82.9% and 87.69%
  Population Hoechst High Intensity Objects (%): 0%
  Population Membrane Permeable-Phenotype (%): 0.62% and 0.58%
  Population Mitochondria Different-Phenotype (%): 11.25% and 3.51%
  Population Mitotic Cells (%): 60% and 77.78%
  Population Normal (%): 100%
  Population Pyknosed Nuclei (%): 5.18% and 4.62%
  Total Cell Count: 193 and 195
Fibroblast; [6]
  Population Apoptotic (%): 30.77% and 42.86%
  Population Fragmented Nuclei (%): 9.35% and 4.71%
  Population Healthy Nuclei (%): 85.37% and 89.8%
  Population Hoechst High Intensity Objects (%): 0%
  Population Membrane Permeable-Phenotype (%): 1.9% and 3.49%
  Population Mitochondria Different-Phenotype (%): 13.33% and 6.11%
  Population Mitotic Cells (%): 69.23% and 57.14%
  Population Normal (%): 100%
  Population Pyknosed Nuclei (%): 5.28% and 5.49%
  Population Tubulin-Different-Phenotype (%): 14.76% and 36.24%
  Total Cell Count: 246 and 255
